Test results reported in ChEMBL document CHEMBL4387722.

How the values were obtained:
[1] = target: T1, Phosphotyrosine protein phosphatase (Mycobacterium tuberculosis, UniProt A0A045ISB3); assay: Inhibition of Mycobacterium tuberculosis His-tagged PtpB expressed in Escherichia coli Rosetta 2 (DE3) using pNPP as substrate after 30 mins by spectrophotometric method
T1 sequence (A0A045ISB3 whole entry): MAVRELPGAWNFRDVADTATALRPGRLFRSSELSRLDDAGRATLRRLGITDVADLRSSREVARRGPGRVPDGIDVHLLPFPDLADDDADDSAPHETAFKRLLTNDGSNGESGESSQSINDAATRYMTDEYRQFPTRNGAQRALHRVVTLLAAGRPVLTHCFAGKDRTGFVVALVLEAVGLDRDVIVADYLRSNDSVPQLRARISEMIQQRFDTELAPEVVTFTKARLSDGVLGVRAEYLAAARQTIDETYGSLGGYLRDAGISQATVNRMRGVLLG

[2] = target: T2, Tyrosine-protein phosphatase non-receptor type 1 (Homo sapiens, UniProt P18031); assay: Inhibition of human PTPN1 expressed in Escherichia coli Rosetta 2 (DE3) using pNPP as substrate after 45 mins by spectrophotometric method
T2 sequence (P18031 whole entry): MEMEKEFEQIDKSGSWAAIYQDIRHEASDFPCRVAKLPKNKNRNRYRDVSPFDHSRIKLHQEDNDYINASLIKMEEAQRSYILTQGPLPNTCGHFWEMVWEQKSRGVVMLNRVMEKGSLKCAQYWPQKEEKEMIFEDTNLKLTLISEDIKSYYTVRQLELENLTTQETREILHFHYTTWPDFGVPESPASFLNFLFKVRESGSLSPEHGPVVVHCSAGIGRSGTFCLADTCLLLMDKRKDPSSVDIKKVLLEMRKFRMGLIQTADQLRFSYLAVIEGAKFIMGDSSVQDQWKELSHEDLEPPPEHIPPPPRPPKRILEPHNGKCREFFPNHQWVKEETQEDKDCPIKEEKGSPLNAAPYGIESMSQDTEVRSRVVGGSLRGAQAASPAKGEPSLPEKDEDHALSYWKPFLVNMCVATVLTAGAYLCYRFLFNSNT

[3] = target: T3, Tyrosine-protein phosphatase non-receptor type 2 (Homo sapiens, UniProt P17706); assay: Inhibition of human PTPN2 expressed in Escherichia coli Rosetta 2 (DE3) using pNPP as substrate after 45 mins by spectrophotometric method
T3 sequence (P17706 whole entry): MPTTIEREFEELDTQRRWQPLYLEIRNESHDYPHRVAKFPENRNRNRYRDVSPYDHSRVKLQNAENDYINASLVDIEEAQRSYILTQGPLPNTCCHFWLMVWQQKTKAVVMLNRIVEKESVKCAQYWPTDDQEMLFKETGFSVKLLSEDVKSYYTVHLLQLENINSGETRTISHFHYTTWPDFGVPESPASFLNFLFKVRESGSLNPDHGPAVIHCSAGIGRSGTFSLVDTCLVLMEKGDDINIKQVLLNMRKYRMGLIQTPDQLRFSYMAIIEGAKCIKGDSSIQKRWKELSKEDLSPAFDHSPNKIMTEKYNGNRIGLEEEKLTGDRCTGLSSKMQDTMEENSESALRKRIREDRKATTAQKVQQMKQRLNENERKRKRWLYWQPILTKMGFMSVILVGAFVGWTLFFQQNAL

[4] = target: T4, Tyrosine-protein phosphatase non-receptor type 5 (Homo sapiens, UniProt P54829); assay: Inhibition of human PTPN5 expressed in Escherichia coli Rosetta 2 (DE3) using pNPP as substrate after 45 mins by spectrophotometric method
T4 sequence (P54829 whole entry): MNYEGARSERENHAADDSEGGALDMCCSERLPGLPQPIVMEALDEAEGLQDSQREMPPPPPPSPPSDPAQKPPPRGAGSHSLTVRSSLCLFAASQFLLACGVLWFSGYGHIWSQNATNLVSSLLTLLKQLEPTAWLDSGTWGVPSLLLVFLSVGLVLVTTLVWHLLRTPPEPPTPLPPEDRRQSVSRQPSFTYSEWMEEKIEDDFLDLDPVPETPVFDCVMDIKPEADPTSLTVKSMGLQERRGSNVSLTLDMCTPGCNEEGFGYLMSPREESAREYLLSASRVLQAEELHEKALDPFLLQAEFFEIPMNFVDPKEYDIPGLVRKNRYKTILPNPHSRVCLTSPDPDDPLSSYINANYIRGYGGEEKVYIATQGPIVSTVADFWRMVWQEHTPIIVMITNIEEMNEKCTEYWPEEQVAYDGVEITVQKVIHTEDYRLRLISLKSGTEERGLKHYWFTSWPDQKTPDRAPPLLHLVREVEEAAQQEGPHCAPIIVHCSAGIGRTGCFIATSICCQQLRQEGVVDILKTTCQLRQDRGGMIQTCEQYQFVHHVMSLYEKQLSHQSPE

[5] = system: Mycobacterium tuberculosis; assay: Antitubercular activity against Mycobacterium tuberculosis H37Rv after 5 days at 200 uM relative to control; type: functional; details: 120 h
In short: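 M. tuberculosis grown in liquid culture with compound at a fixed 200 μM for 5 days. Growth inhibition expressed as percent of control.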

SMILES	IC50 [1]	IC50 [2]	IC50 [3]	IC50 [4]	inhibition at 200 µM [5]
O=S(=O)(Nc1ccc2oc(-c3ccc(NS(=O)(=O)c4ccc(Cl)s4)cc3)nc2c1)c1ccc(F)c(C(F)(F)F)c1	5.7 µM	11 µM	20 µM	14 µM	0%
O=[N+]([O-])c1ccccc1S(=O)(=O)Nc1ccc(-c2nc3cc(NS(=O)(=O)c4ccccc4[N+](=O)[O-])ccc3o2)cc1	10 µM	28 µM	28 µM	29 µM	39%
O=S(=O)(Nc1ccc(-c2nc3cc(NS(=O)(=O)c4ccccc4Cl)ccc3o2)cc1)c1ccccc1Cl	6.4 µM	16 µM	22 µM	17 µM	0%
COC(=O)c1cccc(S(=O)(=O)Nc2ccc(-c3nc4cc(NS(=O)(=O)c5cccc(C(=O)OC)c5)ccc4o3)cc2)c1	5.8 µM	17 µM	13 µM	16 µM	0%
O=[N+]([O-])c1ccc(S(=O)(=O)Nc2ccc(-c3nc4cc(NS(=O)(=O)c5ccc([N+](=O)[O-])cc5)ccc4o3)cc2)cc1	6.2 µM	27 µM	28 µM	18 µM	0%
O=S(=O)(Nc1ccc(-c2nc3cc(NS(=O)(=O)c4ccc(Cl)s4)ccc3o2)cc1)c1ccc2ncsc2c1	7.1 µM	7.9 µM	11 µM	13 µM	33%
O=S(=O)(Nc1ccc(-c2nc3cc(NS(=O)(=O)c4ccc(Cl)s4)ccc3o2)cc1)c1ccccc1	6.7 µM	19 µM	29 µM	17 µM	41%
O=S(=O)(Nc1ccc(-c2nc3cc(NS(=O)(=O)c4cccc(Br)c4)ccc3o2)cc1)c1cccc(Br)c1	0.79 µM	14 µM	11 µM	11 µM	17%
O=S(=O)(Nc1ccc(-c2nc3cc(NS(=O)(=O)c4cccc(C(F)(F)F)c4)ccc3o2)cc1)c1cccc(C(F)(F)F)c1	2.9 µM	12 µM	12 µM	16 µM	0%
CCc1ccc(S(=O)(=O)Nc2ccc(-c3nc4cc(NS(=O)(=O)c5ccc(Cl)s5)ccc4o3)cc2)cc1	6.5 µM	14 µM	12 µM	12 µM	11%
O=S(=O)(Nc1ccc2oc(-c3ccc(NS(=O)(=O)c4ccc(Cl)s4)cc3)nc2c1)c1ccc(Cl)c(Cl)c1	3.3 µM	7.6 µM	13 µM	11 µM	0%
O=S(=O)(Nc1ccc2oc(-c3ccc(NS(=O)(=O)c4ccc(Cl)s4)cc3)nc2c1)c1cccc(C(F)(F)F)c1	7.1 µM	13 µM	20 µM	16 µM	0%
O=S(=O)(Nc1ccc2oc(-c3ccc(NS(=O)(=O)c4ccc(Cl)s4)cc3)nc2c1)c1ccc2ncsc2c1	3.6 µM	12 µM	9.3 µM	11 µM	50%
O=c1ccc2cc(S(=O)(=O)Nc3ccc(-c4nc5cc(NS(=O)(=O)c6ccc7oc(=O)ccc7c6)ccc5o4)cc3)ccc2o1	8.7 µM	6.3 µM	9.1 µM	17 µM	23%
O=C(O)c1ccc(S(=O)(=O)Nc2ccc(-c3nc4cc(NS(=O)(=O)c5ccc(C(=O)O)cc5)ccc4o3)cc2)cc1	12 µM	> 100 µM	> 100 µM	> 100 µM	10%
Cc1ccc(S(=O)(=O)Nc2ccc(-c3nc4ccc(NS(=O)(=O)c5ccc(C)cc5)cc4[nH]3)cc2)cc1	23 µM	15 µM	22 µM	13 µM	14%
O=S(=O)(Nc1ccc(-c2nc3cc(NS(=O)(=O)c4ccc(Cl)s4)ccc3o2)cc1)c1cccc(C(F)(F)F)c1	3 µM	12 µM	16 µM	16 µM	36%
O=S(=O)(Nc1ccc(-c2nc3cc(NS(=O)(=O)c4ccc(Cl)cc4)ccc3o2)cc1)c1ccc(Cl)cc1	4.3 µM	8.1 µM	19 µM	12 µM	0%
O=S(=O)(Nc1ccc2oc(-c3ccc(NS(=O)(=O)c4ccc(Cl)s4)cc3)nc2c1)c1ccc(Cl)c(C(F)(F)F)c1	3.8 µM	7.6 µM	14 µM	11 µM	0%
CCCS(=O)(=O)Nc1ccc(-c2nc3cc(NS(=O)(=O)CCC)ccc3o2)cc1	> 100 µM	> 100 µM	> 100 µM	83 µM	13%
O=S(=O)(Nc1ccc(-c2nc3cc(NS(=O)(=O)C(F)(F)F)ccc3o2)cc1)C(F)(F)F	42 µM	> 100 µM	> 100 µM	> 100 µM	28%
O=S(=O)(Nc1ccc(-c2nc3cc(NS(=O)(=O)c4ccc(Cl)s4)ccc3o2)cc1)c1ccc(Cl)c(C(F)(F)F)c1	2 µM	7.6 µM	13 µM	12 µM	0%
C=Cc1ccc(S(=O)(=O)Nc2ccc(-c3nc4cc(NS(=O)(=O)c5ccc(Cl)s5)ccc4o3)cc2)cc1	5 µM	10 µM	14 µM	13 µM	14%
O=S(=O)(Nc1ccc(-c2nc3cc(NS(=O)(=O)c4ccc(Cl)s4)ccc3o2)cc1)c1ccc(Cl)s1	2.3 µM	11 µM	25 µM	15 µM	41%
O=S(=O)(Nc1ccc(-c2nc3cc(NS(=O)(=O)c4ccc(Cl)s4)ccc3o2)cc1)c1cccs1	3.4 µM	4.9 µM	9.5 µM	9.3 µM	0%
C=Cc1ccc(S(=O)(=O)Nc2ccc3oc(-c4ccc(NS(=O)(=O)c5ccc(Cl)s5)cc4)nc3c2)cc1	3.9 µM	7.2 µM	12 µM	12 µM	10%
O=S(=O)(Nc1ccc(-c2nc3cc(NS(=O)(=O)c4ccc5nsnc5c4)ccc3o2)cc1)c1ccc2nsnc2c1	6.4 µM	8 µM	11 µM	11 µM	0%
COc1ccccc1S(=O)(=O)Nc1ccc(-c2nc3cc(NS(=O)(=O)c4ccccc4OC)ccc3o2)cc1	8.7 µM	12 µM	21 µM	19 µM	12%
O=S(=O)(Nc1ccc(-c2nc3cc(NS(=O)(=O)c4cccc5ccccc45)ccc3o2)cc1)c1cccc2ccccc12	2.1 µM	3.2 µM	25 µM	4.9 µM	0%
